Experimental data as given in article PMC5221563 (Molecular cancer therapeutics, 2016).
Where two headings read alike, the source gives them in different places.

How the values were obtained:
[1] = tested on: CD44+/CD133+/EpCAM+ MiaPaCa-2 CSC tumors; assay: MiaPaCa-2 CSC subcutaneous xenograft; assay type: in vivo, ICR-SCID mice
In short: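 CD44+/CD133+/EpCAM+ MiaPaCa-2 cells, isolated by FACS, were kept in serum-free sphere medium (1:1 DMEM/F-12K with B27 and N2). 1×10^6 cells were implanted subcutaneously on both flanks of 4-week-old female ICR-SCID mice. Growth was confirmed in one mouse after 2–3 weeks. Tumor-bearing mice were then randomized into 2 groups of 6: vehicle control or treatment.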

multi-drug transporters [2] = conditions: cited from earlier work
[3] = clinical trial NCT00932126; cited from earlier work
PAK4 = PAK4 (Homo sapiens, UniProt O96013); conditions: cited from earlier work
Tolerability in mice = assay type: in vivo; conditions: 200 mg/kg daily administered either intravenously or orally
[4] = target: PAK4-vimentin interaction (Homo sapiens, UniProt O96013); assay: Co-immunoprecipitation of PAK4 and vimentin; assay type: cell-based; conditions: vs control treatment
In short: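 Lysates (200 micro gram protein) from control or test-compound-treated cells were immunoprecipitated with PAK4 or vimentin antibodies. The immunoprecipitates were resolved on a 10% gel, western blotted and probed with anti-PAK4 or anti-vimentin antibodies, with loading and internal controls. Two independent experiments were run.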

L3.6pl PDAC tumors = assay: L3.6pl subcutaneous xenograft; assay type: in vivo
In short: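 Four-week-old female ICR-SCID mice: 10 per group were trocared bilaterally s.c. with ~50 mg L3.6pl tumor fragments, then randomised. Treatment was diluent or test compound 140 mg/kg i.v., 5 times per week for 4 weeks. At day 21 the control arm got 140 mg/kg i.v. once daily, 5 days a week, for one more week. Tumor weight, body weight and side effects were tracked; excised tumors were H&E stained.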

L3.6pl cells [5] = assay: Annexin V FITC apoptosis, combination treatment; assay type: cell-based; conditions: combination with gemcitabine or oxaliplatin, 96 hrs
In short: (§1)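 Human PDAC cells plated at 50,000 per well in six-well plates. After 24 hrs, exposed for 96 hrs to test compound, gemcitabine, oxaliplatin, or test compound plus either drug. Cells trypsinized; equal numbers stained with Annexin V FITC and propidium iodide per kit protocol. Analysed by flow cytometry.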

[6] = tested on: PARP cleavage in MiaPaCa-2 cells; assay: Western blot for PARP cleavage; assay type: cell-based, human; conditions: 72 hrs
In short: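 1×10^6 MiaPaCa-2 cells were grown overnight in 100 mm dishes to ~50% confluence. They were exposed to the indicated test compound concentrations for 72 hrs. Protein was extracted, separated by SDS-PAGE and western blotted with a PARP antibody, using β-actin as the loading control.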

MiaPaCa-2 cells [7] = assay: MTT isobologram synergy analysis; assay type: cell-based, human; conditions: MiaPaCa-2, KPT-9274 (60, 120 or 180 nM) with oxaliplatin (2, 4 or 8 μM), 72 hrs
In short: (§2)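 Cells at 5,000 per well in 96-well plates were treated after 24 hrs with test compound (60, 120 or 180 nM), a chemotherapy partner, or both for 72 hrs. The MTT read-out used 5 mg/mL reagent for 2 hrs, formazan dissolved in DMSO and absorbance at 595 nm. Mean absorbance went into isobologram analysis, and the combination index was calculated.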

[8] = tested on: p-PAK4 and group I PAKs in DU-145 prostate cancer cell line; assay: PAK isoform phosphorylation in DU-145 cells; assay type: cell-based; conditions: sub-IC50 amount
AsPC-1 tumors = assay: AsPC-1 subcutaneous xenograft; assay type: in vivo, ICR-SCID mice; conditions: KPT-9274 single agent, p < 0.05
L3.6pl cells [9] = assay: MTT isobologram synergy analysis; assay type: cell-based; conditions: 72 hrs
In short: as §2

MiaPaCa-2 cells [10] = assay: Annexin V FITC apoptosis, combination treatment; assay type: cell-based, human; conditions: MiaPaCa-2, combination with gemcitabine or oxaliplatin, 96 hrs
In short: as §1

L3.6pl cells [11] = assay: Clonogenic assay, combination treatment; assay type: cell-based; conditions: combination with gemcitabine or oxaliplatin
In short: (§3)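 Cells were seeded at 50,000 per well in six-well plates and allowed to attach for 24 hrs. They were then exposed for 72 hrs to test compound, gemcitabine, oxaliplatin or a combination. Afterwards, 1,000 cells per condition were re-seeded in 100 mm dishes and grown. Colonies were stained, counted and photographed.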

multi-drug transporters [12] = assay: Multi-drug transporter substrate status; assay type: in vitro ADME; conditions: data not shown
MiaPaCa-2 cells [13] = assay: Clonogenic assay, combination treatment; assay type: cell-based, human; conditions: MiaPaCa-2, combination with gemcitabine or oxaliplatin
In short: as §3

[14] = tested on: PAK4, p-PAK4, cyclin D1, p-PAK2 in MiaPaCa-2 cells; assay: Western blot of PAK4 and related signaling; assay type: cell-based, human
In short: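 MiaPaCa-2 cells (1×10^6 per 100 mm dish, ~50% confluent) were exposed to test compound for 72 hrs. Protein was extracted and western blotted, and blots were probed for p-PAK4 and p-PAK2 with β-actin as the loading control. Blots are representative of two independent experiments.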

[15] = 140 mg/kg IV, 5 days per week, SCID mice

PAK4, sequence (O96013 whole entry): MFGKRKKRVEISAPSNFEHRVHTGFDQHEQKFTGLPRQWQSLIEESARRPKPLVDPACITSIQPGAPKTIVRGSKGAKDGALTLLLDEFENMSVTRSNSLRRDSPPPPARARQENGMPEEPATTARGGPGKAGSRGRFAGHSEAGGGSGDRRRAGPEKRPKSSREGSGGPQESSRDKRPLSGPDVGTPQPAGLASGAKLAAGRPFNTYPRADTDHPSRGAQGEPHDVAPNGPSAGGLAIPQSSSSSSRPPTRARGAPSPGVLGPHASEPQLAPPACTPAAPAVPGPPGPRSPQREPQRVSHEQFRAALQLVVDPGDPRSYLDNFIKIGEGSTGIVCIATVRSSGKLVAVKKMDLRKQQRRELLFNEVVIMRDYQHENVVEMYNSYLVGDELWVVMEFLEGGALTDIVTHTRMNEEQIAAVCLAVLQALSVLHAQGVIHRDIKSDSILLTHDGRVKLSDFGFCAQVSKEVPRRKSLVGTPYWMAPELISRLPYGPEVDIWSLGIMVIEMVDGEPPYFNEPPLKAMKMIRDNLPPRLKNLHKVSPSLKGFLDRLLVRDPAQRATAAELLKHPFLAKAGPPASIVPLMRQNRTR
PAK4-vimentin interaction, sequence (O96013 whole entry): as above

In the case of Nc1ccn([C@@H]2O[C@H](CO)[C@@H](O)C2(F)F)c(=O)n1 [gemcitabine, reference compound], the “response of CSC tumors” value ([1]; 50 mg/kg i.p.) was “do not respond”.

For Cc1nc(Nc2n[nH]c3c2CN(C(=O)N[C@H](CN(C)C)c2ccccc2)C3(C)C)c2sccc2n1 [PF-03758309], the “substrate of the multi-drug transporters” value (multi-drug transporters [2]) is given as “substrate of the multi-drug transporters” and the human bioavailability [3] is given as < 1%.

For COc1nc(NCCc2c[nH]c3ccccc23)nc(Nc2ccc3[nH]ncc3c2)n1 [KY-04031], the “binding affinity towards PAK4” value (PAK4) is given as “very low binding affinity”.

With Nc1ccc(/C=C/C(=O)NCc2cc3cc(-c4ccc(C(=O)N5CCC(F)(F)CC5)cc4)cc(-c4ccc(F)cc4)c3o2)cn1 [KPT-9274] the tolerability in mice (Tolerability in mice) was “well tolerated”, the “PAK4-vimentin interaction (co-immunoprecipitation)” value [4] was “disruption of PAK4-vimentin interaction” and the “effect on large established tumors (control group, mean tumor 1500 mg)” value (L3.6pl PDAC tumors; 140 mg/kg IV per day from day 21, 3 doses) was “regress large established tumors”. For the same molecule, the “anti-tumor activity on L3.6pl tumors” value (L3.6pl PDAC tumors; [15]) was “completely eliminated”, the “outward signs of toxicity, body weight loss” value (L3.6pl PDAC tumors; [15]) was “did not see any outward signs of toxicity, body weight loss” and the “apoptosis, combination vs either single agent alone” value (L3.6pl cells [5]) was “statistically significant enhancement in apoptosis”. The “PARP cleavage (western blot)” value [6] was “significant PARP cleavage”, the “suppression of CSC tumors” value ([1]; 140 mg/kg once daily i.v.) was “almost complete suppression of CSC tumors” and the “combination index (CI)” value (MiaPaCa-2 cells [7]) was < 1. For the same molecule, the “p-PAK4 versus group I PAKs” value [8] was “selective inhibition of p-PAK4 sparing other group I PAKs”, the “tumor growth, AsPC-1 xenograft” value (AsPC-1 tumors) was “statistically significant inhibition of tumor growth” and the “combination index (CI)” value (L3.6pl cells [9]; KPT-9274 (60, 120 or 180 nM) with gemcitabine (10, 20 or 40 nM)) was < 1. For the same molecule, the “combination index (CI)” value (L3.6pl cells [9]; KPT-9274 (60, 120 or 180 nM) with oxaliplatin (2, 4 or 8 μM)) was < 1, the “apoptosis, combination vs either single agent alone” value (MiaPaCa-2 cells [10]) was “statistically significant enhancement in apoptosis” and the “colony formation, combination vs single agents alone” value (L3.6pl cells [11]) was “inhibition of colony formation”. The “substrate of the multi-drug transporters” value (multi-drug transporters [12]) was “not a substrate of the multi-drug transporters”, the “colony formation, combination vs single agents alone” value (MiaPaCa-2 cells [13]) was “inhibition of colony formation” and the “p-PAK2 level (western blot)” value [14] was “without effecting”. For the same molecule, the “p-PAK4 level (western blot)” value [14] was “reduced”.
